Results from PubChem BioAssay AID624121 (Johns Hopkins Ion Channel Center, 2012).

Biological target: Potassium channel subfamily K member 9 (Homo sapiens) (UniProt Q9NPC2)
Test: blockade of KCNK9 potassium currents – cell-based, manual electrophysiology, SAR follow-up (AID 624121)
Settings: HEK293 KCNK9 stable, whole-cell patch clamp current; at 1 µM; active compounds read high
Method in brief: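 Measure: percent current inhibition at -20 mV versus current in 5 mM K+ bath. Test system: inducible KCNK9-expressing HEK293 cell line. Doses: one dose, 1 µM. Signal: whole-cell patch clamp current at -20 mV. Timing: induction 16–24 h pre-recording, 30 s ramp interval.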

Sequence of Potassium channel subfamily K member 9 (Homo sapiens) (Q9NPC2 whole entry, looked up): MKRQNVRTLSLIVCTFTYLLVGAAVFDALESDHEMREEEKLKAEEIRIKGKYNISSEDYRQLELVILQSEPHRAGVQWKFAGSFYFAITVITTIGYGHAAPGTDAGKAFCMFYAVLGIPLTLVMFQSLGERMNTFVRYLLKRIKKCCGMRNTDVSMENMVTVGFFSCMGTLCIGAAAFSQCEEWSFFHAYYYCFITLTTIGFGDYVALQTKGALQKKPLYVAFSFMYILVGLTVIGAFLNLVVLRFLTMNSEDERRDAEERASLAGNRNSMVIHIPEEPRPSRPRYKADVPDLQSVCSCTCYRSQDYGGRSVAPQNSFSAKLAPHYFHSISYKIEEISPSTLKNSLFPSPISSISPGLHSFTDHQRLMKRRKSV

- inhibition: 55.2%
SMILES: C[C@@H]([C@@H]1CC2CC[C@H]1C2)n1c(-c2ccco2)n[nH]c1=S
